Assays:
THP-1 [1] = experiment: Increase in ABCA1 gene expression in THP1 cells at 1 uM relative to GW-3965; assay type: functional, Homo sapiens
Summary of the method: (§1)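 THP-1 cells differentiated with 40 ng/mL PMA for 1 day, then switched to RPMI with 2% lipoprotein-deficient FBS. Compound added 6 h later at 1 or 10 µM in DMSO, incubated 24 h. ABCA1 mRNA by one-step TaqMan qRT-PCR, triplicate, multiplexed with 36B4; fold induction vs DMSO, expressed relative to reference dual agonist.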

[2] = target: T1, Oxysterols receptor LXR-beta (Homo sapiens) (UniProt P55055); experiment: Agonist activity at GAL-linked human LXRbeta expressed in THP1 cells assessed as stimulation of co-activator recruitment by FRET assay relative to GW-3965; assay type: functional
T1 sequence (whole entry): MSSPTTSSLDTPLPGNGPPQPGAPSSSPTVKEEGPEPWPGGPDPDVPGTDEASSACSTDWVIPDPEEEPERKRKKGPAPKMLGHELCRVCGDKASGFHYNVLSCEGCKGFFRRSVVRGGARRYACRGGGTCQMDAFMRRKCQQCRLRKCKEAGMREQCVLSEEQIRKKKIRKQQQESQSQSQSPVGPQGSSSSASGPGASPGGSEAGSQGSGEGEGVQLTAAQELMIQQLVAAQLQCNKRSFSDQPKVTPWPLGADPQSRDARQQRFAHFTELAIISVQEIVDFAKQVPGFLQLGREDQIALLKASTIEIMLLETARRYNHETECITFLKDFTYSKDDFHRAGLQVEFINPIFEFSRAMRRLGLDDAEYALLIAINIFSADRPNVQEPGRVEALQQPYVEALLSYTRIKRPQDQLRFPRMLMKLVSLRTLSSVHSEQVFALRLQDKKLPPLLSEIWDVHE
Summary of the method: (§2)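 Cell-free TR-FRET coactivator recruitment: 20 nM His-tagged hLXRα or hLXRβ, 300 nM biotinylated SRC-1 peptide, Eu-anti-His antibody, APC-streptavidin. 12-point curves from 20 µM; 1 h at 37 °C. Duplicate. %E = maximal coactivator recruitment relative to reference dual agonist in same experiment.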

THP-1 [3] = experiment: Increase in ABCA1 gene expression in THP1 cells at 10 uM relative to GW-3965; assay type: functional, Homo sapiens; summary of the method: as §1
[4] = target: T2, Oxysterols receptor LXR-alpha (Homo sapiens) (UniProt Q13133); experiment: Agonist activity at GAL-linked human LXRalpha expressed in THP1 cells assessed as stimulation of co-activator recruitment by FRET assay relative to GW-3965; assay type: functional; summary of the method: as §2
T2 sequence (whole entry): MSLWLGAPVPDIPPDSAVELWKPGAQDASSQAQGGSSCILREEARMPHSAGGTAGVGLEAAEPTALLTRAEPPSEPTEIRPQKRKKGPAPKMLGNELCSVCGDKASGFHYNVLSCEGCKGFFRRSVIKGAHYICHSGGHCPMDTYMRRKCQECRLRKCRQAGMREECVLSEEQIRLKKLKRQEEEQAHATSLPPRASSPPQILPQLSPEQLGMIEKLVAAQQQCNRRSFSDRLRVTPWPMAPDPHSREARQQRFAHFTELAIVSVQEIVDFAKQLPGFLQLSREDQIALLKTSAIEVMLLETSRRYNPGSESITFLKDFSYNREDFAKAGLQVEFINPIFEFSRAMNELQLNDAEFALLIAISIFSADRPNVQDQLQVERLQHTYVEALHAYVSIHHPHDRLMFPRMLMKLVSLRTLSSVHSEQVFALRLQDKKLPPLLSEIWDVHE

[5] = target: T3, Oxysterols receptor LXR-beta (Homo sapiens, UniProt P55055); experiment: Agonist activity at GAL-linked human LXRbeta expressed in THP1 cells assessed as stimulation of co-activator recruitment by FRET assay; assay type: functional; summary of the method: as §2
T3 sequence (P55055 whole entry): T1 sequence (whole entry)

[6] = target: T4, Oxysterols receptor LXR-alpha (Homo sapiens, UniProt Q13133); experiment: Agonist activity at GAL-linked human LXRalpha expressed in THP1 cells assessed as stimulation of coactivator recruitment by FRET assay; assay type: functional; summary of the method: as §2
T4 sequence (Q13133 whole entry): T2 sequence (whole entry)

COc1cccc(C2SC(c3ccc(F)cc3)=NN2C(=O)c2c(F)ccc(F)c2F)c1OC (stereo not drawn)
Activity (THP-1 [1]): 35% | Efficacy [2]: 74% | Activity (THP-1 [3]): 42% | Efficacy [4]: < 15% | EC50 [5]: 970 nM

O=C(c1c(F)cc(F)cc1F)N1N=C(c2ccc(Cl)cc2)SC1c1ccccc1OC(F)(F)F (stereo not drawn)
Efficacy [2]: 31% | Activity (THP-1 [3]): 23% | Efficacy [4]: < 15% | EC50 [5]: 3400 nM

COc1cccc(C2SC(c3ccc(C)cc3)=NN2C(=O)c2c(F)cc(F)cc2F)c1OC (stereo not drawn)
EC50 [6]: 1400 nM | Activity (THP-1 [1]): 24% | Efficacy [2]: 98% | Activity (THP-1 [3]): 34% | Efficacy [4]: 52% | EC50 [5]: 200 nM

COc1ccccc1C1SC(c2ccc(Cl)cc2)=NN1C(=O)c1c(F)cc(F)cc1F (stereo not drawn)
EC50 [6]: 180 nM | Activity (THP-1 [1]): 57% | Efficacy [2]: 110% | Activity (THP-1 [3]): 54% | Efficacy [4]: 80% | EC50 [5]: 35 nM

COc1cccc(C2SC(c3ccc(F)c(F)c3)=NN2C(=O)c2cccc(F)c2)c1OC (stereo not drawn)
EC50 [6]: 1500 nM | Activity (THP-1 [1]): 27% | Efficacy [2]: 83% | Activity (THP-1 [3]): 47% | Efficacy [4]: 30% | EC50 [5]: 560 nM

COc1cccc(C2SC(c3ccc(F)cc3)=NN2C(=O)c2cc(F)cc(F)c2)c1OC (stereo not drawn)
EC50 [6]: 2100 nM | Activity (THP-1 [1]): 21% | Efficacy [2]: 95% | Activity (THP-1 [3]): 37% | Efficacy [4]: 40% | EC50 [5]: 470 nM

COc1cc(F)ccc1C1SC(c2ccc(F)cc2)=NN1C(=O)c1c(F)cc(F)cc1F (stereo not drawn)
EC50 [6]: 70 nM | Activity (THP-1 [1]): 99% | Efficacy [2]: 100% | Activity (THP-1 [3]): 59% | Efficacy [4]: 92% | EC50 [5]: 6 nM

COc1cccc(C2SC(c3ccc(Cl)c(Cl)c3)=NN2C(=O)c2c(F)cc(F)cc2F)c1OC (stereo not drawn)
Activity (THP-1 [1]): 18% | Efficacy [2]: 51% | Activity (THP-1 [3]): 46% | Efficacy [4]: < 15% | EC50 [5]: > 10000 nM

COc1cccc(C2SC(c3ccc(F)cc3)=NN2C(=O)c2cc(F)c(F)cc2F)c1OC (stereo not drawn)
Activity (THP-1 [1]): 30% | Efficacy [2]: 40% | Activity (THP-1 [3]): 48% | Efficacy [4]: < 15% | EC50 [5]: 600 nM

COc1cccc(C2SC(c3ccc(Cl)cc3)=NN2C(=O)c2c(F)cc(F)cc2F)c1 (stereo not drawn)
Efficacy [2]: 60% | Efficacy [4]: < 15% | EC50 [5]: 3700 nM

O=C(c1c(F)cc(F)cc1F)N1N=C(c2ccc(Cl)cc2)SC1c1cccc2c1OC(F)(F)O2 (stereo not drawn)
EC50 [6]: 3900 nM | Activity (THP-1 [1]): 35% | Efficacy [2]: 74% | Activity (THP-1 [3]): 61% | Efficacy [4]: 71% | EC50 [5]: 800 nM

COc1cccc(C2SC(c3ccc(F)cc3)=NN2C(=O)c2cccc(Cl)c2)c1OC (stereo not drawn)
Activity (THP-1 [1]): 13% | Efficacy [2]: 82% | Activity (THP-1 [3]): 36% | Efficacy [4]: < 15% | EC50 [5]: 250 nM
